We go through twelve compounds from ChEMBL document CHEMBL1124779, “Synthesis and antitumor activity of 1-[[(dialkylamino)alkyl]amino]-4-methyl-5H-pyrido[4,3-b]benzo[e]- and -benzo[g])indoles. A new class of antineoplastic agents” (1990).

Experiment [1] deals with P388. Put plainly: In vivo T/C (survival time treated/survival time control x 100) was determined against P388 leukemia cells at 20 mg/Kg. Type of experiment: functional, Mus musculus. In short, it runs like this:
(§1)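 B6D2 F1 mice, at least five per group, were inoculated ip on day 0 with 10^6 viable P388 cells (25 mL/kg). Compounds were dissolved in distilled water and given ip (25 mL/kg) daily on days 1–4. Mortality was checked daily, with necropsy of dead animals. T/C×100 was median survival, treated versus control. Survivors beyond 50 days counted as cured and were excluded from the median.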

Experiment [2] can be described thus: Tested for cytotoxicity in the multiple tumor disk diffusion soft agar assay at the dose of 15 ug/disk against solid tumor C38; U = 32 uM. Type of experiment: functional, Mus musculus. In short, it runs like this: (§2)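 Soft agar disk diffusion: bottom layer 0.8% noble agar, top layer 0.47% noble agar, both in 1:1 CMRL-Fischer medium with 11% horse serum. Top layer seeded with 5×10^3 L1210 cells or 10^6 solid tumor cells (C38, PO3). Drug applied on a dried 6-mm filter-paper disk. Incubation 7-11 days. Inhibition zone measured by inverted microscope, in units (1 unit = 30 μm).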

Experiment [3] concerns L1210. The experiment can be described thus: Tested for cytotoxicity in the multiple tumor disk diffusion soft agar assay at the dose of 15 ug/disk against leukemia L1210; U = 32 uM. It counts as functional, Mus musculus. An outline of the steps:
as §2

The subject of experiment [4] is P388. The experiment can be described thus: (§3) In vitro cytotoxicity was determined against P388 leukemia cells. Type of experiment: functional. As to conditions: Mus musculus, read-out: ID50 (the source's name). An outline of the steps:
(§4)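 P388 cells in exponential growth, RPMI 1640 with 2 mM glutamine, 10 μM 2-mercaptoethanol and 10% FCS, 5% CO2, 37 °C. Cells at 10^5 cells/mL. Drugs in distilled water added on day 0. Cells counted by Coulter counter after 96 h. ID50 (μg/mL, 50% inhibition of proliferation) estimated by regression of concentration/response data.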

Experiment [5] deals with L1210. Put plainly: Tested for cytotoxicity in the multiple tumor disk diffusion soft agar assay at the dose of 15 ug/disk against leukemia L1210. It counts as functional, Mus musculus. In short, it runs like this: as §2
In experiment [6] the test system is L1210. The experiment can be described thus: Cytotoxicity in the multiple tumor disk diffusion soft agar assay at the dose of 15 ug/disk against leukemia L1210. Type of experiment: functional, Mus musculus. In short, it runs like this:
as §2

A short description of experiment [7]: Cytotoxicity in the multiple tumor disk diffusion soft agar assay at the dose of 15 ug/disk against solid tumor PO3. It counts as functional, Mus musculus. In short, it runs like this:
as §2

Experiment [8] deals with P388. Put plainly: In vivo T/C (survival time treated/survival time control x 100) was determined against P388 leukemia cells at 40 mg/Kg. It counts as functional, Mus musculus. In short, it runs like this: as §1
Experiment [9] in a line: Cytotoxicity in the multiple tumor disk diffusion soft agar assay at the dose of 15 ug/disk against solid tumor C38. It counts as functional, Mus musculus. An outline of the steps:
as §2

Experiment [10] can be described thus: Tested for cytotoxicity in the multiple tumor disk diffusion soft agar assay at the dose of 15 ug/disk against solid tumor PO3. It counts as functional, Mus musculus. In short, it runs like this:
as §2

Experiment [11] concerns L1210. Put plainly: In vivo T/C (survival time treated/survival time control x 100) was determined against L1210 leukemia cells at 20 mg/Kg. It counts as functional, Mus musculus. In short, it runs like this: (§5)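 B6D2 F1 mice, at least five per group, were inoculated ip on day 0 with 10^5 viable L1210 cells (25 mL/kg). Compounds were dissolved in distilled water and given ip (25 mL/kg) on days 1–4. Deaths were checked daily, with necropsy to separate tumor from toxic death. T/C×100 was median survival of treated over controls. Mice surviving over 50 days counted as cured and were excluded from the median.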

Experiment [12] in a line: Tested for cytotoxicity in the multiple tumor disk diffusion soft agar assay at the dose of 15 ug/disk against solid tumor C38. It counts as functional, Mus musculus. An outline of the steps:
as §2

Experiment [13] relates to L1210. Put plainly: Tested for cytotoxicity in the multiple tumor disk diffusion soft agar assay at the dose of 15 ug/disk against leukemia L1210; range is 0-450. It counts as functional, Mus musculus. In short, it runs like this: as §2
Experiment [14] relates to Mus musculus. Put plainly: In vivo total number of survivors was determined against P388 leukemia cells out of 5 mouse at 50 day. It counts as functional. An outline of the steps: as §1
A short description of experiment [15]: Tested for cytotoxicity in the multiple tumor disk diffusion soft agar assay at the dose of 15 ug/disk against solid tumor PO3; range is 350-450. It counts as functional, Mus musculus. An outline of the steps:
as §2

Experiment [16] in a line: Tested for the change in body weight between day 1 and 7 for murine solid tumor model 3LL early stage that is subcutaneously implanted by the intravenous treatment at the dose of 20 mg/kg in 1-4 schedule. Type of experiment: functional, Mus musculus.
For experiment [17], the species on record is Mus musculus. Described as §3. Type of experiment: functional. As to conditions: read-out: ID50 (the source's name). In short, it runs like this: as §4
Experiment [18] has as its system Mus musculus. Put plainly: In vivo total number of survivors was determined against L1210 Leukemia cells out of 8 mouse at 50 day. It counts as functional, Leukemia cell. In short, it runs like this: as §5
A short description of experiment [19]: Tested for mean number of metastases in treated/control animals x 100 (% T/C) for murine solid tumor model 3LL early stage that is intramuscularly implanted by the intravenous treatment at the dose of 20 mg/kg in 1-4 schedule. As to conditions: Mus musculus.
Experiment [20] relates to P388. Put plainly: In vivo T/C (survival time treated/survival time control x 100) was determined against P388 leukemia cells at 2.5 mg/Kg. Type of experiment: functional, Mus musculus. In short, it runs like this:
as §1

The subject of experiment [21] is P388. Put plainly: In vivo T/C (survival time treated/survival time control x 100) was determined against P388 leukemia cells at 5.0 mg/Kg. It counts as functional, Mus musculus. In short, it runs like this:
as §1

Experiment [22] has as its system L1210. Put plainly: Tested for cytotoxicity in the multiple tumor disk diffusion soft agar assay at the dose of 15 ug/disk against leukemia L1210; range is 450-650. Type of experiment: functional, Mus musculus. An outline of the steps:
as §2

Experiment [23] concerns L1210. The experiment can be described thus: In vivo T/C (survival time treated/survival time control x 100) was determined against L1210 leukemia cells at 10 mg/Kg. Type of experiment: functional, Mus musculus. In short, it runs like this:
as §5

Experiment [24] relates to P388. Put plainly: In vivo T/C (survival time treated/survival time control x 100) was determined against P388 leukemia cells at 10 mg/Kg. It counts as functional, Mus musculus. In short, it runs like this: as §1

Values after ≈ are worked out from the molar mass of the structure shown. Values joined by “and” are separate entries in the source; they are usually repeats but may differ in a detail not shown here. Identical values can stand only once.

On to `Cc1cnc(NCCCN(C)C)c2c3ccc4c(O)cccc4c3n(C)c12`, for which the “T/C x100” value with P388 [1] is on record as 135. In addition, the Cytotoxicity in experiment [2] stood at 900 U; in the experiment on L1210 [3], 675 U. In addition, in the experiment with P388 [4], the IC50 was 0.025 µg/mL (≈ 0.069 µM).
As for `CCN(CC)CCCNc1[nH]cc(C)c2nc3c(ccc4cc(OC)ccc43)c1-2`, the Cytotoxicity in the experiment on L1210 [5] is on record as 325 U; in the experiment on L1210 [6], 200 U; in experiment [7], 200 U; in experiment [9], 285 U. In addition, in the experiment with P388 [4], the IC50 worked out at 0.5 µg/mL (≈ 1.28 µM). In addition, in the experiment with P388 [8], the “T/C x100” value is given as 131.
For `COc1ccc2c(ccc3[nH]c4c(C)cnc(NCCCN(C)C)c4c32)c1`, the Cytotoxicity in [10] was 630 U and 300 U; in the experiment with L1210 [6], 750 U and 350 U; in [12], 800 U and 450 U. For the same compound, the “T/C x100” value in the experiment on L1210 [11] was determined as 127. In addition, the IC50 in the experiment on P388 [4] worked out at 0.75 µg/mL (≈ 2.07 µM).
As to `Cc1cnc(NCCCN(C)C)c2c3c4ccc(O)cc4ccc3n(C)c12`, the results for the “T/C x100” value in the experiment with P388 [1] and with L1210 [11] were 243 and 127, respectively. Also, the Cytotoxicity in the experiment on L1210 [13] stood at 0 U; with L1210 [6], 350 U; in experiment [15] it was 350 U; in experiment [9], 750 U. For the same compound, the IC50 in the experiment on P388 [4] is 0.015 µg/mL (≈ 0.0414 µM). For the same compound, the Survivors in the experiment on Mus musculus [14] was 1.
Consider `CCN(CC)CCCNc1ncc(C)c2c1c1ccc3cc(O)ccc3c1n2C`, for which the “T/C x100” value with P388 [1] is on record as 124. Moreover, the Cytotoxicity with L1210 [5] was 400 U; in the experiment with L1210 [6], 300 U; in experiment [7], 350 U; in experiment [9], 325 U. The IC50 in the experiment on P388 [4] was 0.1 µg/mL (≈ 0.256 µM).
As to `CCN(CC)CCCNc1ncc(C)c2c1c1ccc3c(OC)cccc3c1n2C`, in the experiment on P388 [4], the IC50 came out at 0.75 µg/mL (≈ 1.85 µM). For the same compound, the values for the Cytotoxicity (in the experiment on L1210 [6]; in experiment [9]) were 450 U and 430 U, respectively. Further, the “T/C x100” value in the experiment with P388 [8] is reported as 124.
As for `Cc1c[nH]c(NCC(C)CN(C)C)c2c3c(ccc4cc(O)ccc43)nc1-2` (stereo not drawn), in the experiment with P388 [1], the “T/C x100” value is 213. In experiment [16], this compound yielded a Change in weight of -1.7 g. The IC50 in the experiment filed under Mus musculus [17] was found to be 0.1 µg/mL (≈ 0.276 µM). Moreover, the Cytotoxicity in the experiment with L1210 [6] worked out at 300 U; in experiment [7], 850 U; in [9], 675 U. For the same compound, the Survivors came to 2 in the experiment on Mus musculus [18] and 3 with Mus musculus [14]. Besides, the T/C in experiment [19] is recorded as 0%.
As to `Cc1c[nH]c(NCCCN(C)C)c2c3cc(O)ccc3nc1-2`, the “T/C x100” value with P388 [20] worked out at 130.
In the case of `COc1cccc2c1ccc1c2[nH]c2c(C)cnc(NCCCN(C)C)c21`, the “T/C x100” value with P388 [1] came to 121. In the experiment with P388 [4], the IC50 is 0.15 µg/mL (≈ 0.414 µM). The Cytotoxicity in the experiment on L1210 [6] is 280 U; in experiment [7], 225 U.
On to `Cc1cnc(NCCCN(C)C)c2c3cc(O)ccc3n(C)c12`, for which the “T/C x100” value in the experiment on P388 [21] came out at 128.
In the case of `CCN(CC)CCCNc1ncc(C)c2[nH]c3ccc4cc(O)ccc4c3c12`, the Cytotoxicity in the experiment on L1210 [22] is reported as 450 U; in the experiment on L1210 [6], 475 U; in experiment [7] it was 900 U; in experiment [9] it was 625 U. In the experiment with P388 [4], the IC50 amounted to 0.05 µg/mL (≈ 0.133 µM). Besides, the figures for the “T/C x100” value in the experiment on L1210 [23] and with P388 [24] were 149 and 215, respectively.
In the case of `Cc1cnc(NCCCN(C)C)c2c1[nH]c1ccc3ccccc3c12`, the Cytotoxicity in the experiment on L1210 [5] is 550 U; in [12], 675 U. Moreover, the IC50 in the experiment with P388 [4] was determined as 0.1 µg/mL (≈ 0.301 µM).
